Test results as given in ChEMBL document CHEMBL1125435, “Synthesis and biological activity of open-chain analogues of 5,6,7,8-tetrahydrofolic acid--potential antitumor agents” (J Med Chem, 1992).

What was measured:
MOLT-4 [1] = assay: Compound was evaluated for inhibition of [3H]methotrexate uptake into MOLT-4 cells; format: functional, cell-based; conditions: Homo sapiens
[2] = target: GAR transformylase (Sus scrofa); assay: In vitro inhibition of hog liver GAR transformylase with (6R)-10-formyl-FH4 as cofactor
MCF7 = assay: In vitro inhibition of growth of MCF-7 human breast adenocarcinoma using 72 hours continuous exposure; format: functional, cell-based
How it was run: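 ATCC MCF-7 cells grown in RPMI 1640 with 10 nM calcium leucovorin as folate source, 10% dialyzed fetal calf serum, penicillin, streptomycin and sodium pyruvate (110 μg/mL). Cells seeded at 15000/well, preincubated 24 h at 37 °C, then exposed 72 h (37 °C, 5% CO2), triplicate per concentration. Growth read by MTT reduction, formazan dissolved in DMSO, A570 (reference 750 nm), against a cell-number standard curve.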

MOLT-4 [3] = assay: In vitro inhibitory activity against MOLT-4 T-cell leukemia cell AICAR transformylase; format: functional, cell-based, Homo sapiens; conditions: for IC50: Homo sapiens, MOLT-4

Row | SMILES | IC50 (MOLT-4 [1]) [nM] | IC50 [2] [nM] | IC50 (MCF7) [nM] | IC50 (MOLT-4 [3]) [µM] | Inhibition (MOLT-4 [3]) [%]
1 | Nc1nc(N)c(CCCNc2ccc(C(=O)N[C@@H](CCC(=O)O)C(=O)O)cc2)c(O)n1 | 1200 | 3000 |  |  | 
2 | Nc1nc(O)c2c(n1)NCC(CCc1ccc(C(=O)NC(CCC(=O)O)C(=O)O)cc1)C2 (stereo unspecified) | 1500 |  | 18 |  | 
3 | Nc1nc(N)c(CCCNc2ccc(C(=O)NC(CCC(=O)O)C(=O)O)cc2F)c(O)n1 (stereo unspecified) | 1000 |  | 63 | 133 | 
4 | COc1cc(C(=O)NC(CCC(=O)O)C(=O)O)ccc1NCCCc1c(N)nc(N)nc1O (stereo unspecified) | 1000 |  | 5000 |  | 
5 | Cc1cc(C(=O)NC(CCC(=O)O)C(=O)O)ccc1NCCCc1c(N)nc(N)nc1O (stereo unspecified) | 1300 |  | 250 |  | 
6 | Nc1nc(N)c(CCCCNc2ccc(C(=O)NC(CCC(=O)O)C(=O)O)cc2)c(O)n1 (stereo unspecified) | 1500 |  | 5000 |  | 
7 | Nc1ncnc(O)c1CCCNc1ccc(C(=O)NC(CCC(=O)O)C(=O)O)cc1 (stereo unspecified) | 2000 |  | > 50000 |  | 26
8 | Nc1nnc(C2CCN(c3ccc(C(=O)NC(CCC(=O)O)C(=O)O)cc3)C2=O)c(O)n1 (stereo unspecified) | > 100000 |  | > 100000 |  | 
9 | Nc1nc(N)c(CCCOc2ccc(C(=O)NC(CCC(=O)O)C(=O)O)cc2)c(O)n1 (stereo unspecified) | 1100 |  | 85 |  | 

Now those with a lower IC50 (MOLT-4 [1]), led by results:

Row | IC50 (MOLT-4 [1]) [nM] | IC50 [2] [nM] | IC50 (MCF7) [nM] | IC50 (MOLT-4 [3]) [µM] | SMILES | Inhibition (MOLT-4 [3]) [%]
10 | 800 |  | 23 | 25.8 | Nc1nc(N)c(CCCSc2ccc(C(=O)NC(CCC(=O)O)C(=O)O)cc2)c(O)n1 (stereo unspecified) | 
11 | 700 |  | 33 | 79.3 | Nc1nc(N)c(CCCNc2ccc(C(=O)NC(CCC(=O)O)C(=O)O)c(F)c2)c(O)n1 (stereo unspecified) | 
12 | 700 |  | 115 | 182 | Nc1nc(N)c(CCCNc2ccc(C(=O)NC(CCC(=O)O)C(=O)O)c(Cl)c2)c(O)n1 (stereo unspecified) | 
13 | 900 |  | 61 |  | Nc1nc(N)c(CCCCc2ccc(C(=O)N[C@@H](CCC(=O)O)C(=O)O)cc2)c(=O)[nH]1 [DIDEAZAACYCLOTETRAHYDROFOLIC ACID] | 
